Results on 28 compounds are retold here after ChEMBL document CHEMBL5033990, “Novel Aryl-Substituted Pyrimidones as Inhibitors of 3-Mercaptopyruvate Sulfurtransferase with Antiproliferative Efficacy in Colon Cancer” (J Med Chem, 2021).

Calls of active or inactive are those of the source. The calls are words filed in the database; no cut-off is given here. Where only a bound is given, the exact number is not on record here.

The nature of assay [1]: Inhibition of GYY4137-induced H2S release assessed as H2S-induced fluorescence signal at 300 uM measured after 2 hrs by AzMC probe based fluorescence analysis. Format: functional. Set-up: scale not given: the % may be the effect or the level left. An outline of the steps: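 H2S scavenging/interference check in 50 mM Tris-HCl pH 8: compound at 300 μM with 100 μM AzMC and 5 mM GYY4137 as nonenzymatic H2S donor. Fluorescence read kinetically for 2 h at 37 °C (ex 365/em 450 nm). Signal loss above 20% flagged as potential scavenger/interferer.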

The nature of assay [2]: Inhibition of recombinant human 3-MST expressed in Escherichia coli assessed as inhibition of H2S generation using 3-MP as substrate preincubated with enzyme for 1 hr followed by incubation with substrate for 1 hr by AzMC probe based fluorescence analysis. An outline of the steps:
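Same 3-MST/3-MP/AzMC assay, 1 h preincubation then 1 h kinetic read, at 3, 10, 30, 100 and 300 μM (final DMSO 0.3%). Run for compounds inhibiting at least 60% at 100 μM. Three experiments in triplicate. IC50 from nonlinear fit of data taken between min 20 and 40 of the 60 min read.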

Assay [3] deals with CT26. As to the kind of experiment: Inhibition of 3-MST in mouse CT26 cells assessed as inhibition of H2S generation at 300 uM incubated for 4 hrs by AzMC probe based fluorescence analysis. The format is cell-based. An outline of the steps:
(§1)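 Cells seeded at 60,000/well in 8-well chambers and allowed to adhere overnight. Exposed to 300 μM compound for 4 h, then supernatant replaced with 1 mM AzMC in HBSS plus glucose for 1 h. Fluorescence imaged by microscopy; mean pixel intensity expressed as percent of control.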

A further assay concerns MC38. As to the kind of experiment: Inhibition of 3-MST in mouse MC38 cells assessed as inhibition of H2S generation at 300 uM incubated for 4 hrs by AzMC probe based fluorescence analysis. The format is cell-based. The method in brief: as §1
Assay [4] relates to CT26. As to the kind of experiment: Antiproliferative activity against mouse CT26 cells assessed as inhibition of cell proliferation measured after 24 hrs by MTT assay. Format: functional, cell-based. The note with it: CT26, 24 h. On the technique in general: Tetrazolium assays rely on reduction of a dye to a coloured formazan, in cell work by metabolically active cells.
Assay [5] deals with MC-38. Put plainly: Antiproliferative activity against mouse MC38 cells assessed as inhibition of cell proliferation measured after 48 hrs by IncuCyte live-cell imaging assay. The format is functional, cell-based. The following applies: MC-38, 48 h.
In assay [6] the test system is MC-38. Put plainly: Antiproliferative activity against mouse MC38 cells assessed as inhibition of cell proliferation upto 300 uM measured after 24 hrs by MTT assay. The following applies: dose microM <=300, time 24.0 hrs. Format: functional, cell-based. The method in brief:
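CT26 or MC38 cells in high-glucose DMEM with 10% FBS and penicillin/streptomycin, 37 °C, 5% CO2. Seeded at 10,000 cells/well and treated after 1 h adherence at 3, 10, 30, 100 and 300 μM (final DMSO 0.5%). After 24 h, medium replaced by 2 mg/mL MTT in PBS for 3 h. Formazan dissolved in DMSO, absorbance read at 590 nm minus 690 nm. Expressed as percent of control; three experiments in triplicate.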

In assay [7] the target is Cystathionine gamma-lyase (Homo sapiens) (UniProt P32929). Put plainly: Inhibition of human full length CSE using L-cysteine as substrate at 30 to 300 uM preincubated with enzyme for 1 hr followed by substrate and PLP addition for 2 hrs by AzMC probe based fluorescence analysis. The note with it: dose 30-300 µM, time 3.0 hrs. The method in brief: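 Human full-length CSE, 2 μg/well, preincubated 1 h with compound at 30 or 300 μM. Then added 5 μM PLP and 2 mM L-cysteine. AzMC fluorescence read kinetically for 2 h at 37 °C. Substrate background subtracted; percent of control, at least three replicates.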
Sequence of Cystathionine gamma-lyase (Homo sapiens) (P32929 whole entry): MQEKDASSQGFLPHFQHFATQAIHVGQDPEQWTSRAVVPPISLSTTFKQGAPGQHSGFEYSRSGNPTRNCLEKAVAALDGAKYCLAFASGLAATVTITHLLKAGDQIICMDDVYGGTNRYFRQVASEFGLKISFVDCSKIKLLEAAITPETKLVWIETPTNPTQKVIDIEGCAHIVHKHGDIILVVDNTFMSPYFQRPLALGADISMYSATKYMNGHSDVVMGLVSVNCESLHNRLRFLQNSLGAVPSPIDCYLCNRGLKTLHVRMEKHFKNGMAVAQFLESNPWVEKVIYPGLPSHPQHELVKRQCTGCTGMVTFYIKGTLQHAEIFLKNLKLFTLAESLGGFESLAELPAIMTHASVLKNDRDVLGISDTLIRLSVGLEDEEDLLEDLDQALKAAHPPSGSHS

Assay [8] deals with T1, Cystathionine beta-synthase (Homo sapiens) (UniProt P35520).
T1 sequence (whole entry): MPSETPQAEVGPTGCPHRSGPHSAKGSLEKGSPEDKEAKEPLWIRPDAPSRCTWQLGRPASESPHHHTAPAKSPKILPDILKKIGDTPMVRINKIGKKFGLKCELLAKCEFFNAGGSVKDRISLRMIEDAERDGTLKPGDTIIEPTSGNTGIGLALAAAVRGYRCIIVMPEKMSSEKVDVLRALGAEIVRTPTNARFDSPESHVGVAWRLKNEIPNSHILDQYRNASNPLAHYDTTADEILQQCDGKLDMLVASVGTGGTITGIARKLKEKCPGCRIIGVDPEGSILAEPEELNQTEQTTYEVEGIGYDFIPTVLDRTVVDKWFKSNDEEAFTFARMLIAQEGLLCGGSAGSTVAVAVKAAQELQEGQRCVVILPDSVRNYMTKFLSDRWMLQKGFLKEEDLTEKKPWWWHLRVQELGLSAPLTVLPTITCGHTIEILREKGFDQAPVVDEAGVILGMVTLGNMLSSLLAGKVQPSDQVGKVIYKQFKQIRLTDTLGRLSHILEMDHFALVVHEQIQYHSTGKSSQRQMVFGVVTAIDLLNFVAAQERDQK
Put plainly: Inhibition of human full length CBS using L-cysteine and L-homocysteine as substrate at 30 to 300 uM preincubated with enzyme for 1 hr followed by substrate, PLP and SAM addition for 2 hrs by AzMC probe based fluorescence analysis. The following applies: dose 30-300 µM, time 3.0 hrs. An outline of the steps:
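Human full-length CBS, 0.5 μg/well, preincubated 1 h with compound at 30 or 300 μM. Then added 5 μM PLP, 2 mM L-cysteine, 2 mM L-homocysteine and 500 μM SAM. AzMC fluorescence read kinetically for 2 h at 37 °C. Substrate background subtracted; percent of control, at least three replicates.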

The subject of assay [9] is MC-38. As to the kind of experiment: Antiproliferative activity against mouse MC38 cells assessed as inhibition of cell proliferation measured after 24 hrs by MTT assay. Format: functional, cell-based. The following applies: MC-38, 24 h.
For assay [10], the system named is CT26. As to the kind of experiment: Antiproliferative activity against mouse CT26 cells assessed as inhibition of cell proliferation measured after 48 hrs by IncuCyte live-cell imaging assay. The format is functional, cell-based. The note with it: CT26, 48 h.
A further assay has as its system Mus musculus. Put plainly: Antitumor activity against mouse MC38 cells xenografed in C57BL/6 mouse assessed as euthanasia rate at 20 mg/kg, ip administered daily for 2 weeks and measured on day 32 (reference value: 75%). The format is functional, MC-38. The following applies: time 32 day.
Assay [11] has as its system MC-38. Put plainly: Antitumor activity against mouse MC38 cells xenografed in C57BL/6 mouse assessed as reduction in tumor growth at 20 mg/kg, ip administered daily for 2 weeks by caliper analysis. The format is functional, organism-based.

One may read the IC50 as the concentration that inhibits the measured activity by half.

`Cc1cc(=O)[nH]c(SCC(=O)c2ccc(O)c(I)c2)n1`: the Activity in assay [1] is < 80%. Moreover, the IC50 in [2] was determined as 16.9 µM.
The corresponding values for `O=C(CSc1nccc(=O)[nH]1)c1ccc(O)c(O)c1` are < 80% and 18.9 µM.
For the compound `CC(=O)Nc1ccc(C(=O)CSc2nc(C)cc(O)n2)cc1`, the inhibition entry in the assay on CT26 [3] and in the assay on MC38 was “Active” in each case. The IC50 in the assay with CT26 [4] was > 1000 µM; in the assay with MC-38 [5] it was > 1000 µM; with MC-38 [9] it was > 1000 µM; in assay [2], 9.9 µM; in the assay with CT26 [10], > 1000 µM. In addition, the outcome with MC-38 [6] was inactive. The inhibition entry in assay [7] and in assay [8] was “inactive” in each case.
For `O=C(CSc1nccc(=O)[nH]1)c1cccc2ccccc12`, the inhibition entry in the assay with CT26 [3] and with MC38 was “Active” throughout. The Activity in the assay with Mus musculus stood at 33%. Moreover, the IC50 in the assay with CT26 [4] was 356 µM; in the assay with MC-38 [5], 191 µM; with MC-38 [9], 366 µM; in assay [2], 7.3 µM; in the assay on CT26 [10], 352 µM. In addition, the inhibition result in assay [7] and in [8] was “inactive” each time. Moreover, in the assay with MC-38 [11], the outcome was Active.
For the compound `O=C(CSc1nccc(=O)[nH]1)c1ccc2ccccc2c1`, the inhibition entry with CT26 [3] and in the assay on MC38 was “Active” in each case. In addition, the IC50 in the assay with CT26 [4] came to 200 µM; with MC-38 [5] it was 152 µM; in the assay with MC-38 [9], 340 µM; in assay [2], 28.2 µM; in the assay with CT26 [10], 150 µM. The inhibition result in assay [7] and in assay [8] was “inactive” each time.
Take `Cc1cc(=O)[nH]c(SCC(=O)c2ccc(O)c(F)c2)n1`: the Activity in assay [1] is < 80%. For the same compound, in assay [2], the 50% inhibitory concentration (IC50) was 28 µM.
For `NC(=O)c1cc(C(=O)CSc2nccc(=O)[nH]2)ccc1O`, in that order: < 80% and 20.2 µM.
For `O=C(CSc1nccc(=O)[nH]1)c1ccc2ncccc2c1`, the Activity in [1] is < 80%. Besides, the IC50 in [2] is 15.5 µM.
For `O=C(CSc1nccc(=O)[nH]1)c1cc(O)cc(O)c1`, in that order: < 80% and 34.1 µM.
As for `Cc1cc(=O)[nH]c(SCC(=O)c2ccc(O)c(Cl)c2)n1`, the Activity in [1] is < 80%. For the same compound, the IC50 in assay [2] turned out to be 25.3 µM.
As to `Cc1cc(=O)[nH]c(SCC(=O)c2ccc(F)c3ccccc23)n1`, in assay [2], the half-maximal inhibitory concentration (IC50) came out at 35.9 µM.
With `Nc1c(Cl)cc(C(=O)CSc2nccc(=O)[nH]2)cc1Cl`, in assay [1], the Activity is < 80%. Further, the IC50 in assay [2] was 6.6 µM.
The corresponding values for `O=C(CSc1nccc(=O)[nH]1)c1ccc(O)c(Cl)c1` are < 80% and 18.8 µM.
With `O=C(CSc1nccc(=O)[nH]1)c1ccc(O)c(I)c1`, in assay [1], the Activity is < 80%. Also, the concentration for half-maximal inhibition (IC50) in [2] was 14.2 µM.
The corresponding values for `Cc1cc(=O)[nH]c(SCC(=O)c2cc(Cl)c(O)c(Cl)c2)n1` are < 80% and 13.4 µM.
Turning to `Cc1cc(=O)[nH]c(SCC(=O)c2ccc3ccccc3c2)n1`, the half-inhibitory concentration (IC50) in assay [2] stood at 22.6 µM.
Regarding `O=C(CSc1nccc(=O)[nH]1)c1cc(Cl)c(O)c(Cl)c1`, in assay [1], the Activity was < 80%. The half-inhibitory concentration (IC50) in assay [2] came out at 12.1 µM.
Take `Cc1cc(=O)[nH]c(SCC(=O)c2ccc(O)c(C(N)=O)c2)n1`: the Activity in assay [1] is < 80%. The concentration for half-maximal inhibition (IC50) in [2] came to 21.3 µM.
On to `Cc1cc(=O)[nH]c(SCC(=O)c2ccc3ncccc3c2)n1`, for which the inhibition entry in assay [7] is “Active”. For the same compound, the 50% inhibitory concentration (IC50) in [2] came to 16.1 µM.
On to `Cc1cc(O)nc(SCC(=O)c2ccc(O)c(O)c2)n1`, for which the Activity in assay [1] was < 80%. Besides, the concentration for half-maximal inhibition (IC50) in assay [2] was determined as 15.6 µM.
For `Cc1cc(=O)[nH]c(SCC(=O)c2ccc3c(c2)OCO3)n1`, the inhibition result with CT26 [3] and with MC38 was “Active” throughout. The IC50 was 502 µM in the assay with CT26 [4]; 777 µM with MC-38 [5]; 367 µM in the assay with MC-38 [9]; 19.5 µM in assay [2]; 520 µM in the assay on CT26 [10]. Further, in the assay on MC-38 [6], the outcome was inactive. The inhibition entry in assay [7] and in assay [8] was “inactive” in each case.
Turning to `CC(=O)Nc1ccc(C(=O)CSc2nccc(O)n2)cc1`, the inhibition entry in the assay on CT26 [3] and in the assay on MC38 was “Active” throughout. The half-maximal inhibitory concentration (IC50) in the assay on CT26 [4] was 475 µM; with MC-38 [5], > 1000 µM; in the assay on MC-38 [9], > 1000 µM; in [2], 14.4 µM; with CT26 [10], > 1000 µM. Besides, the result in the assay with MC-38 [6] was inactive. The inhibition result in [7] and in [8] was “inactive” throughout.
For `Cc1cc(O)nc(SCC(=O)c2ccc(O)cc2)n1`, in assay [1], the Activity was < 80%. Also, the IC50 in [2] was 10.8 µM.
`Cc1cc(=O)[nH]c(SCC(=O)c2cc(O)cc(O)c2)n1`: the inhibition entry with CT26 [3] and in the assay with MC38 was “Active” in each case. For the same compound, the 50% inhibitory concentration (IC50) was > 1000 µM in the assay with CT26 [4]; > 1000 µM in the assay on MC-38 [5]; > 1000 µM in the assay on MC-38 [9]; 23.6 µM in assay [2]; > 1000 µM with CT26 [10]. In the assay with MC-38 [6], the outcome was inactive. For the same compound, the inhibition entry in assay [7] and in assay [8] was “inactive” each time.
Turning to `O=C(CSc1nccc(=O)[nH]1)c1ccc(O)c(F)c1`, in assay [1], the Activity was < 80%. Moreover, in assay [2], the half-inhibitory concentration (IC50) turned out to be 21.6 µM.
`Cc1cc(=O)[nH]c(SCC(=O)c2ccc(O)c3ccccc23)n1`: the Activity in assay [1] is < 80%. In addition, the half-inhibitory concentration (IC50) in assay [2] is 3.3 µM.
With `O=C(CSc1nccc(=O)[nH]1)c1ccc(O)cc1`, the inhibition result in [7] was “Active”. In assay [2], the IC50 worked out at 12.9 µM.
Regarding `O=C(CSc1nccc(=O)[nH]1)c1ccc(F)c2ccccc12`, the half-maximal inhibitory concentration (IC50) in assay [2] stood at 31.8 µM.
